In ChEMBL document CHEMBL5385869, “Novel 4-aminoquinolines: Synthesis, inhibition of the Mycobacterium tuberculosis enoyl-acyl carrier protein reductase, antitubercular activity, SAR, and preclinical evaluation” (Eur J Med Chem, 2023):
Values after ≈ are worked out from the molar mass of the structure shown. Active and inactive are the calls of the source. The calls are words filed in the database; no cut-off is given here.

How the values were obtained:
[1] = system: Mycobacterium tuberculosis; experiment: Antibacterial activity against pan-sensitive Mycobacterium tuberculosis H37Rv ATCC 27294 measured after 7 days by resazurin dye based assay; assay type: functional; settings: H37Rv ATCC 27294, 168 h, time 7 day
Procedure, shortened: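 Resazurin reduction microplate assay (REMA) in Middlebrook 7H9 broth with 10% ADC and 5% DMSO. Compounds come from 2 mg/mL DMSO stocks and are 2-fold serially diluted, top concentration 0.08–40 μg/mL depending on solubility. MIC is the lowest concentration preventing the blue-to-pink colour change. Three independent experiments; the reported value is the modal or the highest value.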

[2] = system: Mycobacterium tuberculosis; experiment: Antibacterial activity against Mycobacterium tuberculosis H37Rv ATCC 27294 infected in CF-1 mouse assessed as reversal of bacterial growth in spleen at 150 uM/kg, po administered daily for 14 days starting from 7 days post infection; assay type: functional, organism-based; settings: time 14.0 day
Procedure, shortened: (§1)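 Lung and spleen homogenates plated for CFU counts and compared with vehicle and early-control groups.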

[3] = system: Mycobacterium tuberculosis; experiment: Bactericidal activity in Mycobacterium tuberculosis H37Rv ATCC 27294 infected in CF-1 mouse assessed as reduction in bacterial growth in lungs at 150 uM/kg, po administered daily for 14 days starting from 7 days post infection; assay type: functional, organism-based; settings: time 14.0 day; procedure, shortened: as §1
[4] = target: T1, Enoyl-[acyl-carrier-protein] reductase [NADH] (Mycobacterium tuberculosis, UniProt P9WGR1); experiment: Binding affinity to Mycobacterium tuberculosis H37Rv InhA assessed as dissociation constant in presence of NADH, octenoyl-CoA and KatG
T1 sequence (P9WGR1 whole entry): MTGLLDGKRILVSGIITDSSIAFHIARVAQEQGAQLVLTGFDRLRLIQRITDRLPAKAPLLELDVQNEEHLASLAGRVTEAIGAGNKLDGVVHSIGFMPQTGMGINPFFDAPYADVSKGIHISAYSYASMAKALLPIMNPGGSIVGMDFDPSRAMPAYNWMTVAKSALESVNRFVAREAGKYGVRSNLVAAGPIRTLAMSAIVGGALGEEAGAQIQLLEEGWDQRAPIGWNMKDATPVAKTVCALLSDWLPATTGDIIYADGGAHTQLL

[5] = target: T1, Enoyl-[acyl-carrier-protein] reductase [NADH]; experiment: Binding affinity to wild type Mycobacterium tuberculosis InhA assessed as inhibition constant for formation of enzyme-inhibitor complex in presence of NADH and DD-CoA by spectrophotometry based analysis
[6] = target: T1, Enoyl-[acyl-carrier-protein] reductase [NADH]; experiment: Binding affinity to wild type Mycobacterium tuberculosis InhA assessed as inhibition constant in presence of NADH, DD-CoA by spectrophotometry based analysis
[7] = target: T1, Enoyl-[acyl-carrier-protein] reductase [NADH]; experiment: Inhibition of Mycobacterium tuberculosis InhA-catalysed chemical reaction in presence of NADH measured for 1 min by UV/Visible spectrophotometry
Procedure, shortened: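 Recombinant MtInhA reaction at 25 °C in 100 mM Pipes pH 7.0, started by adding 2.2 μM enzyme and followed for 1 min. Substrate is DD-CoA, made from 2-trans-dodecenoic acid and CoA.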

[8] = target: T2, Enoyl-[acyl-carrier-protein] reductase [NADH] (Mycobacterium tuberculosis) (UniProt P9WGR1); experiment: Time dependent inhibition of Mycobacterium tuberculosis InhA
T2 sequence (whole entry): T1 sequence (P9WGR1 whole entry)

[9] = target: T1, Enoyl-[acyl-carrier-protein] reductase [NADH]; experiment: Noncompetitive inhibition of Mycobacterium tuberculosis InhA using DD-CoA as substrate assessed as inhibition constant for enzyme-substrate-inhibitor ternary complex in presence of varying concentrations of NADH by double reciprocal plot analysis
[10] = target: T1, Enoyl-[acyl-carrier-protein] reductase [NADH]; experiment: Noncompetitive inhibition of Mycobacterium tuberculosis InhA using DD-CoA as substrate assessed as inhibition constant for enzyme-inhibitor binary complex in presence of varying concentrations of NADH by double reciprocal plot analysis
[11] = target: T1, Enoyl-[acyl-carrier-protein] reductase [NADH]; experiment: Competitive inhibition of Mycobacterium tuberculosis InhA using varying concentrations of DD-CoA as substrate assessed as inhibition constant for enzyme-inhibitor binary complex in presence of NADH by Lineweaver-Burk plot analysis
Procedure, shortened: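 Steady-state kinetics with recombinant MtInhA in 100 mM Pipes pH 7.0 at 25 °C. NADH fixed at 60 μM, DD-CoA varied 15–135 μM, inhibitor at fixed-varied levels of 0.2–4 μM. Kis is fitted to the competitive inhibition equation.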

[12] = Cytotoxicity against human HepG2 cells assessed as reduction in cell viability incubated for 72 hrs by MTT assay; assay type: toxicity, cell-based
Procedure, shortened: (§2)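 Cells grown in DMEM with 10% FBS. HepG2 seeded at 4 × 10³ and Vero at 2 × 10³ cells/well, 24 h before dosing. Compounds at 1, 5 and 20 μM in 1% DMSO for 72 h at 37 °C, 5% CO2. MTT readout: 5 mg/mL reagent for 4 h, absorbance at 595 nm. Neutral red readout: 25 μg/mL dye for 3 h, then acid-ethanol desorb. Viability is expressed relative to 1% DMSO controls.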

[13] = Cytotoxicity against human HepG2 cells assessed as reduction in cell viability incubated for 72 hrs by neutral red uptake assay; assay type: toxicity, cell-based; procedure, shortened: as §2
[14] = Cytotoxicity against African green monkey Vero cells assessed as reduction in cell viability incubated for 72 hrs by MTT assay; assay type: toxicity, cell-based; settings: chlorocebus sabaeus; procedure, shortened: as §2
[15] = Cytotoxicity against African green monkey Vero cells assessed as reduction in cell viability incubated for 72 hrs by neutral red uptake assay; assay type: toxicity, cell-based; settings: chlorocebus sabaeus; procedure, shortened: as §2
[16] = Selectivity index, ratio of CC50 for human HepG2 cells by MTT assay to MIC for pan-sensitive Mycobacterium tuberculosis H37Rv ATCC 27294; assay type: toxicity; settings: read-out: Selectivity Index
[17] = Selectivity index, ratio of CC50 for human HepG2 cells by neutral red uptake assay to MIC for pan-sensitive Mycobacterium tuberculosis H37Rv ATCC 27294; assay type: toxicity; settings: read-out: Selectivity Index
[18] = Selectivity index, ratio of CC50 for African green monkey Vero cells by MTT assay to MIC for pan-sensitive Mycobacterium tuberculosis H37Rv ATCC 27294; assay type: toxicity, cell-based; settings: read-out: Selectivity Index
[19] = Selectivity index, ratio of CC50 for African green monkey Vero cells by neutral red uptake assay to MIC for pan-sensitive Mycobacterium tuberculosis H37Rv ATCC 27294; assay type: toxicity, cell-based; settings: read-out: Selectivity Index
Staphylococcus aureus = experiment: Antibacterial activity against Staphylococcus aureus ATCC 25923 assessed as inhibition of bacterial growth at 20 uM by broth microdilution method; assay type: functional, organism-based
Procedure, shortened: (§3)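 Broth microdilution in triplicate against a small bacterial panel, with compounds tested at 20 μM for growth inhibition.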

Escherichia coli = experiment: Antibacterial activity against Escherichia coli ATCC 25922 assessed as inhibition of bacterial growth at 20 uM by broth microdilution method; assay type: functional, organism-based; procedure, shortened: as §3
Acinetobacter baumannii = experiment: Antibacterial activity against multidrug-resistant Acinetobacter baumannii clinical isolates assessed as inhibition of bacterial growth at 20 uM by broth microdilution method; assay type: functional, organism-based; procedure, shortened: as §3
Klebsiella pneumoniae = experiment: Antibacterial activity against multidrug-resistant Klebsiella pneumoniae clinical isolates assessed as inhibition of bacterial growth at 20 uM by broth microdilution method; assay type: functional, organism-based; procedure, shortened: as §3
[20] = Chemical stability in 0.1 M HCl solution at pH 1.2 assessed as parent compound remaining at 1 to 10 uM measured after 24 hrs by HPLC-EM/MS analysis; assay type: physicochemical; settings: dose 1-10 µM, read-out: Stability
Procedure, shortened: (§4)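 Compounds at 1–10 μM incubated 24 h at 37 °C in three media: pH 1.2 (0.1 M HCl), pH 7.4 (PBS) and pH 9.1 (0.1 M NH4HCO3). Remaining parent compound quantified afterward.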

[21] = Chemical stability in PBS at pH 7.4 assessed as parent compound remaining at 1 to 10 uM measured after 24 hrs by HPLC-EM/MS analysis; assay type: physicochemical; settings: dose 1-10 µM, read-out: Stability; procedure, shortened: as §4
[22] = Chemical stability in 0.1 M NH4HCO3 solution at pH 9.1 assessed as parent compound remaining at 1 to 10 uM measured after 24 hrs by HPLC-EM/MS analysis; assay type: physicochemical; settings: dose 1-10 µM, read-out: Stability; procedure, shortened: as §4
[23] = Solubility of compound in 0.1 M HCl solution at pH 1.2 at 1 mg incubated for 4 hrs under shaking conditions by liquid chromotography; assay type: physicochemical
Procedure, shortened: (§5)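 1 mg of compound was added to 1 mL of PBS pH 7.4 or 0.1 M HCl, in triplicate. Suspensions were vortexed 1 min, shaken 4 h at 25 °C, then centrifuged 13000 rpm for 15 min at 25 °C. Supernatant was quantified by reverse-phase UHPLC (UV 260–280 nm) against a single-point calibration of compound in DMSO.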

[24] = Solubility of compound in PBS at pH 7.4 at 1 mg incubated for 4 hrs under shaking conditions by liquid chromotography; assay type: physicochemical; procedure, shortened: as §5
[25] = Permeability of compound at 10 uM measured after 5 hrs by PAMPA assay; assay type: ADME; settings: read-out: permeability
Procedure, shortened: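 PAMPA: compounds at 10 μM in 2% DMSO added to a pH 7.4 donor phase, 5 h at room temperature. Receptor-side concentration (pH 7.4) measured to derive permeation rate. Alprenolol is the analytical control.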

[26] = Metabolic stability in rat liver microsomes assessed as intrinsic clearance at 2 uM measured upto 30 mins by HPLC/MS/MS analysis; assay type: ADME, Microsome; settings: read-out: CLH
Procedure, shortened: (§6)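 Compounds at 2 μM incubated at 37 °C with 1 mg/mL rat liver microsomes containing NADPH. Parent compound consumption followed over time.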

[27] = Metabolic stability in rat liver microsomes assessed as half life at 2 uM measured upto 30 mins by HPLC/MS/MS analysis; assay type: ADME, Microsome; procedure, shortened: as §6
[28] = Chemical stability in PBS at pH 7.4 assessed as reduction in parent compound at 1 to 10 uM measured after 24 hrs by HPLC-EM/MS analysis; assay type: physicochemical; settings: dose 1-10 µM, read-out: Drug degradation; procedure, shortened: as §4
[29] = target: T1, Enoyl-[acyl-carrier-protein] reductase [NADH]; experiment: Binding affinity to Mycobacterium tuberculosis InhA assessed as dissociation constant at 250 uM at 25 degreeC in presence of NADH by fluorescence spectroscopy
Procedure, shortened: (§7)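 Titration of pre-formed MtInhA:NADH complex (2 mL of 3 μM enzyme with 20 μM NADH), adding microliter aliquots of 250 μM ligand stock with dilution kept ≤1%. Intrinsic fluorescence read at 295 nm excitation, 310–500 nm emission. Temperatures 15, 20, 25 and 30 °C. KD is fitted to a hyperbolic isotherm. ΔH°, ΔS° and ΔG° come from van't Hoff analysis of KD across temperatures.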

[30] = target: T2, Enoyl-[acyl-carrier-protein] reductase [NADH] (Mycobacterium tuberculosis); experiment: Binding affinity to Mycobacterium tuberculosis InhA assessed as change in enthalpy at 250 uM in presence of NADH by fluorescence spectroscopy
[31] = target: T2, Enoyl-[acyl-carrier-protein] reductase [NADH] (Mycobacterium tuberculosis); experiment: Binding affinity to Mycobacterium tuberculosis InhA assessed as change in entropy at 250 uM in presence of NADH by fluorescence spectroscopy
[32] = target: T2, Enoyl-[acyl-carrier-protein] reductase [NADH] (Mycobacterium tuberculosis); experiment: Binding affinity to Mycobacterium tuberculosis InhA assessed as gibbs free energy change at 250 uM in presence of NADH by fluorescence spectroscopy; procedure, shortened: as §7

NNC(=O)c1ccncc1 [ISONIAZID]
MIC [1]: 2.3 µM (≈ 0.315 µg/mL)
Activity [2]: Active
Activity [3]: Active
Kd [4]: < 0.4 nM
Ki [5]: 16 nM
Ki [6]: 0.75 nM

CSc1ccc2nc(C)cc(Nc3ccc(N4CCCCC4)cc3)c2c1
IC50 [7]: 1000 nM
MIC [1]: 0.4 µM (≈ 0.145 µg/mL)
TDI [8]: inactive
Ki [9]: 410 nM
Ki [10]: 430 nM
Ki [11]: 620 nM
CC50 at 72 h [12]: 5900 nM
CC50 at 72 h [13]: 12200 nM
CC50 at 72 h [14]: 11100 nM
CC50 at 72 h [15]: 8500 nM
selectivity ratio [16]: 14.7
selectivity ratio [17]: 30.5
selectivity ratio [18]: 27.7
selectivity ratio [19]: 21.2
Activity (Staphylococcus aureus): inactive
Activity (Escherichia coli): inactive
Activity (Acinetobacter baumannii): inactive
Activity (Klebsiella pneumoniae): inactive
remaining at 24 h, up to 10 µM [20]: 100%
remaining at 24 h, up to 10 µM [21]: 68%
remaining at 24 h, up to 10 µM [22]: 100%
solubility thermodynamic at 4 h [23]: > 2700 µM
solubility thermodynamic at 4 h [24]: 38 µM (≈ 13.8 µg/mL)
Papp at 5 h, 10 µM [25]: 0.03 ×10⁻⁶ cm/s
CLint scaled at 2 µM [26]: 60 mL/min/kg
half-life at 2 µM [27]: 5.9 min
degraded at 24 h, up to 10 µM [28]: > 30%
Kd [29]: 870 nM
deltaH [30]: -25.8 kcal/mol
deltaS [31]: -55.7 cal/mol/K
deltaG [32]: -8.3 kcal/mol
